Results reported in ChEMBL document CHEMBL3352219, “Triterpenes from Alisma orientalis act as androgen receptor agonists, progesterone receptor antagonists, and glucocorticoid receptor antagonists” (Bioorg Med Chem Lett, 2014).
The source made the active and inactive calls. The rule behind the calls is not given here.

How the values were obtained:
[1] = test system: HepG2; test: Cytotoxicity against human HepG2 cells; type: cell-based
[2] = molecular target: T1, Androgen receptor (Homo sapiens) (UniProt P10275); test: Agonist activity at androgen receptor (unknown origin) expressed in human HepG2 cells assessed as relative luciferase activity at 1 uM by MMTV promoter-driven luciferase reporter gene assay relative to untreated vehicle control; type: cell-based
T1 sequence (whole entry): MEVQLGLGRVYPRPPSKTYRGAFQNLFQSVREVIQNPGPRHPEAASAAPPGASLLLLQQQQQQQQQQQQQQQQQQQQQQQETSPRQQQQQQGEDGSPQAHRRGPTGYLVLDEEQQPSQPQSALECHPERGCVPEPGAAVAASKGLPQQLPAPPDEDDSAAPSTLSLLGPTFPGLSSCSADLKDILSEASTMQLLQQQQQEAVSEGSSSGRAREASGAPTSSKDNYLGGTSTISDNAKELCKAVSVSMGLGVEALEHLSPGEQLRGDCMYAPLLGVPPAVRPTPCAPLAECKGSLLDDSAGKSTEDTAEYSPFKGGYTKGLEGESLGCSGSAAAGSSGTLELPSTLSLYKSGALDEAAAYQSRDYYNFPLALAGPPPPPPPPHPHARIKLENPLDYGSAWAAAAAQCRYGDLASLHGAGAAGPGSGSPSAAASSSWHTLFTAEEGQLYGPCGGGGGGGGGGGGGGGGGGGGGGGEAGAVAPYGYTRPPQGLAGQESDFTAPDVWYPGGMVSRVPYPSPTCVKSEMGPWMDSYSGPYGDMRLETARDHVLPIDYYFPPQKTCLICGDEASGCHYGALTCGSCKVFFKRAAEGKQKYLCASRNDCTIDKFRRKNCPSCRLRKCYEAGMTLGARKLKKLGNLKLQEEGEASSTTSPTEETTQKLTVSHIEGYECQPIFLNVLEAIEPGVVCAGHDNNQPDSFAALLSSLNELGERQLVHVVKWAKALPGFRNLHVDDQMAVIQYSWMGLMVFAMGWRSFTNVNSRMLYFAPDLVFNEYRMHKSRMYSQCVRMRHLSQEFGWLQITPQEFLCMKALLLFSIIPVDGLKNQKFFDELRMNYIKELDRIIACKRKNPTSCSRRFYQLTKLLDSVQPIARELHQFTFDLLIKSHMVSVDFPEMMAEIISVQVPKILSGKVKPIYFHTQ
In short: (§1)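 HepG2 in phenol red-free DMEM with 10% charcoal-stripped FBS, plated in triplicate at 1 × 10^5 cells/well. After 24 h, transfected with 2 µg wild-type AR expression plasmid (pCMV-AR), 6 µg pMMTV-luc reporter and 1 µg β-galactosidase plasmid. Treated 24 h, then lysed. Luciferase normalized to β-gal and expressed relative to DMSO vehicle (=1).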

[3] = molecular target: T1, Androgen receptor (Homo sapiens); test: Agonist activity at androgen receptor (unknown origin) expressed in human HepG2 cells assessed as relative luciferase activity at 100 nM by MMTV promoter-driven luciferase reporter gene assay relative to untreated vehicle control; type: cell-based; in short: as §1
[4] = molecular target: T2, Progesterone receptor (Homo sapiens) (UniProt P06401); test: Agonist activity at progesterone receptor (unknown origin) expressed in human HepG2 cells assessed as relative luciferase activity at 20 uM by MMTV promoter-driven luciferase reporter gene assay relative to progesterone; type: cell-based
T2 sequence (whole entry): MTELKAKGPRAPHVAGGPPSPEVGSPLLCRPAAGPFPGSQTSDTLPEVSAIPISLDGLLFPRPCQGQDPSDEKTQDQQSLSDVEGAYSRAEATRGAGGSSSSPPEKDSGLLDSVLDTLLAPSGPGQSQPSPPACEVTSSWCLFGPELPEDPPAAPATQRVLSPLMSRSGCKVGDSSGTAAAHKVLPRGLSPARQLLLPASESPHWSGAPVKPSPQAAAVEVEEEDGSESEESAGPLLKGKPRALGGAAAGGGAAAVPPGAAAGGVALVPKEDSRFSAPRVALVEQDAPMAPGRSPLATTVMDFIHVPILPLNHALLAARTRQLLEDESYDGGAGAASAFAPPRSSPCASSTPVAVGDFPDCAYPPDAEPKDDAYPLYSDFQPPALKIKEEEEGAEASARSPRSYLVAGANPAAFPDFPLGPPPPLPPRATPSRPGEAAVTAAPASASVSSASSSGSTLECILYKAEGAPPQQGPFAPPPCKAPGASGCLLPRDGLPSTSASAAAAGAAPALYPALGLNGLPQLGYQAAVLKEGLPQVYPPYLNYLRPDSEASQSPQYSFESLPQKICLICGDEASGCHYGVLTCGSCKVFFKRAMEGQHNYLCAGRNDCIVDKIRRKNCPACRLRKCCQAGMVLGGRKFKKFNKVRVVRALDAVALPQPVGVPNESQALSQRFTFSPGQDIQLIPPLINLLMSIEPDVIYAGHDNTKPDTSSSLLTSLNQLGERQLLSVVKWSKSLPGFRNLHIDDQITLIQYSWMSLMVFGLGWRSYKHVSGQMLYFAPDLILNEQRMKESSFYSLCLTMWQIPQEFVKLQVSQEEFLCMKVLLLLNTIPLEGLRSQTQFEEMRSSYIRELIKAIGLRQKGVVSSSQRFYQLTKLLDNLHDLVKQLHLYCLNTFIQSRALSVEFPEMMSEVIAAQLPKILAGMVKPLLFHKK

[5] = molecular target: T2, Progesterone receptor (Homo sapiens); test: Antagonist activity at progesterone receptor (unknown origin) expressed in human HepG2 cells assessed as reduction in progesterone-induced response at 10 uM by MMTV promoter-driven luciferase reporter gene assay; type: cell-based
In short: (§2)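 Triplicate HepG2 wells in phenol red-free, charcoal-stripped serum medium. Cotransfected with 2 µg pCMV-PR, 6 µg pMMTV-luc and 1 µg β-gal plasmid. Compound added with 10 nM progesterone for 24 h. Lysate luminescence normalized to β-galactosidase and expressed relative to progesterone alone (=1).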

[6] = molecular target: T2, Progesterone receptor (Homo sapiens); test: Antagonist activity at progesterone receptor (unknown origin) expressed in human HepG2 cells assessed as reduction in progesterone-induced response at 1 uM by MMTV promoter-driven luciferase reporter gene assay; type: cell-based; in short: as §2
[7] = molecular target: T2, Progesterone receptor (Homo sapiens); test: Antagonist activity at progesterone receptor (unknown origin) expressed in human HepG2 cells assessed as reduction in progesterone-induced response at 100 nM by MMTV promoter-driven luciferase reporter gene assay; type: cell-based; in short: as §2
[8] = molecular target: T3, Glucocorticoid receptor (Homo sapiens) (UniProt P04150); test: Antagonist activity at glucocorticoid receptor (unknown origin) expressed in human HepG2 cells assessed as reduction in dexamethasone-induced response at 10 uM by MMTV promoter-driven luciferase reporter gene assay; type: cell-based; details: in the assay text read “GRE promoter-driven” for “MMTV promoter-driven”
T3 sequence (whole entry): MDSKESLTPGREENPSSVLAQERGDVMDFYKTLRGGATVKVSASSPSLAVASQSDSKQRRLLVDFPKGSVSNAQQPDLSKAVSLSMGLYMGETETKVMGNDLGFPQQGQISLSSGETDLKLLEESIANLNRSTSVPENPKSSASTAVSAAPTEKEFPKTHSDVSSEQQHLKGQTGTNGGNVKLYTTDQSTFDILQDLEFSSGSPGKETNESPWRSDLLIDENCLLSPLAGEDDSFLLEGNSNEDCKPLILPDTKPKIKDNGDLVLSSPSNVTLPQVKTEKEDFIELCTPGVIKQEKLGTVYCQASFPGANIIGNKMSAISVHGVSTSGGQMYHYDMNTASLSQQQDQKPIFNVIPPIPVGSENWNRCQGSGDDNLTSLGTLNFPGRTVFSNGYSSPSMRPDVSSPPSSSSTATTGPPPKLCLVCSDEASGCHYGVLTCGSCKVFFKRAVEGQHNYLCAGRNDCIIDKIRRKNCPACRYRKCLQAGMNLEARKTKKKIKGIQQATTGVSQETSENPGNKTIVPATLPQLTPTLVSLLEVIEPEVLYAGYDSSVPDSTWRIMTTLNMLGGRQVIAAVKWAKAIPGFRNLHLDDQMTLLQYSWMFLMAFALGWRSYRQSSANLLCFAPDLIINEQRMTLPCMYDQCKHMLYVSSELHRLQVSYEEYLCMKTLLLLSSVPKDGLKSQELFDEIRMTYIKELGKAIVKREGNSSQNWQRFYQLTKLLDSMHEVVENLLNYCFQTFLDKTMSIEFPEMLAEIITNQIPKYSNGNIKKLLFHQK
In short: (§3)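 HepG2 in phenol red-free DMEM with charcoal-stripped FBS, triplicate wells. Transfected with 2 µg pCMV-GR, 6 µg pGRE-luc reporter and 1 µg β-gal control. Compound co-treated with 5 nM dexamethasone for 24 h. Luciferase/β-galactosidase ratio expressed relative to dexamethasone alone (=1).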

[9] = molecular target: T3, Glucocorticoid receptor (Homo sapiens); test: Antagonist activity at glucocorticoid receptor (unknown origin) expressed in human HepG2 cells assessed as reduction in dexamethasone-induced response at 1 uM by MMTV promoter-driven luciferase reporter gene assay; type: cell-based; details: in the assay text read “GRE promoter-driven” for “MMTV promoter-driven”; in short: as §3
[10] = molecular target: T3, Glucocorticoid receptor (Homo sapiens); test: Antagonist activity at glucocorticoid receptor (unknown origin) expressed in human HepG2 cells assessed as reduction in dexamethasone-induced response at 100 nM by MMTV promoter-driven luciferase reporter gene assay; type: cell-based; details: in the assay text read “GRE promoter-driven” for “MMTV promoter-driven”; in short: as §3
[11] = molecular target: T3, Glucocorticoid receptor (Homo sapiens); test: Agonist activity at glucocorticoid receptor (unknown origin) expressed in human HepG2 cells assessed as relative luciferase activity at 20 uM by GRE promoter-driven luciferase reporter gene assay relative to dexamethasone

Row | Activity [2] | Activity [3] | Activity [4] | Activity (% of progesterone control) [5] [%] | Activity (% of progesterone control) [6] [%] | inhibition [7] | Activity (% of dexamethasone control) [8] [%] | Activity (% of dexamethasone control) [9] [%] | inhibition [10] | Activity [11] | SMILES | Activity [1]
1 | – | – | – | – | – | – | – | – | – | – | C[C@H](C[C@H](O)[C@H]1OC1(C)C)C1=C2C[C@H](O)[C@H]3[C@@]4(C)CCC(=O)C(C)(C)[C@@H]4CC[C@]3(C)[C@@]2(C)CC1 [ALISOL B] | Toxic
2 | inactive | inactive | inactive | 66 | 82 | Active | 39 | 56 | Active | inactive | CC(=O)O[C@@H](C[C@@H](C)C1=C2C[C@H](O)[C@H]3[C@@]4(C)CCC(=O)C(C)(C)[C@@H]4CC[C@]3(C)[C@@]2(C)CC1)[C@@H](O)C(C)(C)O | Non-toxic
3 | inactive | inactive | inactive | 64 | 71 | inactive | 30 | 56 | inactive | inactive | CC(=O)O[C@@H](C[C@@H](C)C1=C2[C@H](O)[C@H](O)[C@H]3[C@@]4(C)CCC(=O)C(C)(C)[C@@H]4CC[C@]3(C)[C@@]2(C)CC1=O)[C@H]1OC1(C)C | Non-toxic
